Data as given in ChEMBL document CHEMBL3120160, “Nucleotide prodrugs of 2'-deoxy-2'-spirooxetane ribonucleosides as novel inhibitors of the HCV NS5B polymerase” (J Med Chem, 2014).

Experiments:
[1] = Cytotoxicity against human HuH7 cells assessed as inhibition of cell proliferation after 3 days by BrdU incorporation assay; assay type: cell-based, Huh-7
Outline: (§1)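 Huh7 HCV replicon cells treated with compound for 3 days in 384-well format; antiviral EC50 and cytotoxic CC50 are each the mean of at least three repeats.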

Hepatitis C virus [2] = test: Antiviral activity against Hepatitis C virus genotype 1b in human Huh7-luc clone ET replicon cells assessed as inhibition of replicon replication after 3 days by luciferase assay; assay type: functional, organism-based, Hepacivirus hominis; conditions: Huh-7, 72 h; outline: as §1
[3] = Inhibition of wild type Hepatitis C virus truncated NS5B RNA dependent RNA polymerase lacking C-terminal 21 aminoacids using cIRES as template after 2 hrs by filter plate assay; set-up: species or system Hepacivirus hominis
Outline: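 Wild-type HCV RdRp biochemical assay, tested with the nucleoside 5′-triphosphate (NTP) form; value reported as Ki, the average of two independent experiments.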

Hepatocyte [4] = test: Prodrug activation in human hepatocytes assessed as triphosphate metabolite formation at 10 uM after 2 hrs by LC-MS analysis; assay type: ADME, cell-based
Outline: (§2)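 Prodrugs incubated at 10 μM with rat or human hepatocyte cultures; triphosphate metabolite quantified by LC–MS of cell lysates at 2 and 8 h.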

Liver [5] = test: AUC (0 to infinity) in Sprague-Dawley rat liver assessed as triphosphate metabolite level at 50 mg/kg, po administered as single dose; assay type: ADME, organism-based; set-up: time infinity, dose 50 mg/kg, route oral; conditions: in vivo
Hepatocyte [6] = test: Prodrug activation in rat hepatocytes assessed as triphosphate metabolite formation at 10 uM after 2 hrs by LC-MS analysis; assay type: ADME, cell-based; outline: as §2
Hepatocyte [7] = test: Prodrug activation in rat hepatocytes assessed as triphosphate metabolite formation at 10 uM after 8 hrs by LC-MS analysis; assay type: ADME, cell-based; outline: as §2
Liver [8] = test: Tmax in Sprague-Dawley rat liver assessed as triphosphate metabolite level at 50 mg/kg, po administered as single dose; assay type: ADME, organism-based; set-up: dose 50 mg/kg, route oral; conditions: in vivo
Liver [9] = test: Cmax in Sprague-Dawley rat liver assessed as triphosphate metabolite level at 50 mg/kg, po administered as single dose measured per gm of tissue; assay type: ADME, organism-based; set-up: dose 50 mg/kg, route oral; conditions: in vivo
Hepatocyte [10] = test: Prodrug activation in human hepatocytes assessed as triphosphate metabolite formation at 10 uM after 8 hrs by LC-MS analysis; assay type: ADME, cell-based; outline: as §2
Hepatitis C virus [11] = test: Ratio of EC50 for Hepatitis C virus genotype 1b harboring NS5B polymerase S282T mutant gene to EC50 for Hepatitis C virus genotype 1b harboring wild type NS5B polymerase in human Huh7-luc clone ET replicon cells by luciferase assay; assay type: functional, Hepacivirus hominis, Huh-7
Hepatitis C virus [12] = test: Antiviral activity against Hepatitis C virus genotype 1b harboring NS5B polymerase S282T mutant gene in human Huh7-luc clone ET replicon cells assessed as inhibition of replicon replication after 3 days by luciferase assay; assay type: functional, organism-based, Hepacivirus hominis; conditions: Huh-7, 72 h
Outline: (§3)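 Activity measured in a transient HCV replicon assay in which the NS5B polymerase carries the S282T substitution.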

Liver [13] = test: AUC (0 to last) in Sprague-Dawley rat liver assessed as triphosphate metabolite level at 50 mg/kg, po administered as single dose; assay type: ADME, organism-based; set-up: time 0 - last, dose 50 mg/kg, route oral; conditions: in vivo
Hepatitis C virus [14] = test: Antiviral activity against Hepatitis C virus harboring NS5B polymerase S282T mutant gene; assay type: functional, Hepacivirus hominis; outline: as §3
Hepatitis C virus [15] = test: Ratio of EC90 for Hepatitis C virus harboring NS5B polymerase S282T mutant gene to EC90 for Hepatitis C virus harboring wild type NS5B polymerase; assay type: functional, Hepacivirus hominis

Structure (SMILES) | CC50 at 72 h [1] | EC50 (Hepatitis C virus [2]) | also measured
C[C@@]1(F)[C@H](O)[C@@H](CO)O[C@H]1n1ccc(N)nc1=O | > 98 µM | 1.9 µM | 
O=c1ccn([C@@H]2O[C@H](CO)[C@@H](O)[C@]23CCO3)c(=O)[nH]1 | > 98 µM | > 98 µM | Ki [3]: 2.4 µM
Nc1ccn([C@@H]2O[C@H](CO)[C@@H](O)[C@]23CCO3)c(=O)n1 | > 98 µM | 17.1 µM | 
C[C@H](N[P@](=O)(OC[C@H]1O[C@@H](n2ccc(N)nc2=O)[C@@]2(CCO2)[C@@H]1O)Oc1ccccc1)C(=O)OCc1ccccc1 | > 98 µM | 35.8 µM | 
C[C@H](N[P@@](=O)(OC[C@H]1O[C@@H](n2ccc(N)nc2=O)[C@@]2(CCO2)[C@@H]1O)Oc1ccccc1)C(=O)OCc1ccccc1 | > 98 µM | 41.5 µM | 
C[C@H](N[P@](=O)(OC[C@H]1O[C@@H](n2ccc(=O)[nH]c2=O)[C@@]2(CCO2)[C@@H]1O)Oc1ccccc1)C(=O)OCc1ccccc1 | > 98 µM | 2.1 µM | 
CCCCOC(=O)[C@H](C)N[P@](=O)(OC[C@H]1O[C@@H](n2ccc(=O)[nH]c2=O)[C@@]2(CCO2)[C@@H]1O)Oc1ccccc1 | > 98 µM | 2.2 µM | 
C[C@H](N[P@@](=O)(OC[C@H]1O[C@@H](n2ccc(=O)[nH]c2=O)[C@@]2(CCO2)[C@@H]1O)Oc1cccc2ccccc12)C(=O)OCc1ccccc1 | > 98 µM | 2.3 µM | 
C[C@H](N[P@](=O)(OC[C@H]1O[C@@H](n2ccc(=O)[nH]c2=O)[C@@]2(CCO2)[C@@H]1O)Oc1cccc2ccccc12)C(=O)OCc1ccccc1 | > 98 µM | 3.7 µM | 
CCCCOC(=O)[C@H](C)NP(=O)(OC[C@H]1O[C@@H](n2ccc(=O)[nH]c2=O)[C@@]2(CCO2)[C@@H]1O)Oc1ccccc1 (some centres undefined) | > 98 µM | 3.9 µM | Drug metabolism (Hepatocyte [4]): 351 ng/mL; AUC (Liver [5]): 10.48 µg·h/mL; Drug metabolism (Hepatocyte [6]): 152 ng/mL; Drug metabolism (Hepatocyte [7]): 75 ng/mL; Tmax (Liver [8]): 6 h; Cmax (Liver [9]): 894 ng/g; Drug metabolism (Hepatocyte [10]): 2730 ng/mL; Ratio EC50 (Hepatitis C virus [11]): 4.8; EC50 (Hepatitis C virus [12]): 18.9 µM; AUClast (Liver [13]): 9.871 µg·h/mL
CC[C@H](N[P@](=O)(OC[C@H]1O[C@@H](n2ccc(=O)[nH]c2=O)[C@@]2(CCO2)[C@@H]1O)Oc1ccccc1)C(=O)OCc1ccccc1 | > 98 µM | 4.6 µM | 
CC[C@H](N[P@@](=O)(OC[C@H]1O[C@@H](n2ccc(=O)[nH]c2=O)[C@@]2(CCO2)[C@@H]1O)Oc1ccccc1)C(=O)OCc1ccccc1 | > 98 µM | 4.9 µM | 
C[C@H](N[P@@](=O)(OC[C@H]1O[C@@H](n2ccc(=O)[nH]c2=O)[C@@]2(CCO2)[C@@H]1O)Oc1ccccc1)C(=O)OCc1ccccc1 | > 98 µM | 5 µM | 
CCCCOC(=O)[C@H](C)N[P@@](=O)(OC[C@H]1O[C@@H](n2ccc(=O)[nH]c2=O)[C@@]2(CCO2)[C@@H]1O)Oc1ccccc1 | > 98 µM | 5.3 µM | 
[N-]=[N+]=N[C@]1(CO)O[C@@H](n2ccc(=O)[nH]c2=O)[C@@H](O)[C@H]1O |  | > 100 µM | 
C[C@@]1(O)[C@H](O)[C@@H](CO)O[C@H]1n1ccc(N)nc1=O | > 98 µM | 4.6 µM | 

Structure (SMILES) | CC50 at 72 h [1] | EC50 (Hepatitis C virus [2]) | also measured
CC(C)OC(=O)[C@H](C)NP(=O)(OC[C@H]1O[C@@H](n2ccc(N)nc2=O)[C@@]2(CCO2)[C@@H]1O)Oc1ccccc1 (mixture of isomers) | > 98 µM | 0.74 µM | 
C[C@H](NP(=O)(OC[C@H]1O[C@@H](n2ccc(N)nc2=O)[C@@]2(CCO2)[C@@H]1O)Oc1ccc(Cl)cc1)C(=O)OCc1ccccc1 (mixture of isomers) | > 98 µM | 2.6 µM | 
CC(C)COC(=O)[C@H](C)NP(=O)(OC[C@H]1O[C@@H](n2ccc(=O)[nH]c2=O)[C@@]2(CCO2)[C@@H]1O)Oc1ccccc1 (mixture of isomers) | > 98 µM | 0.23 µM | 
O=C(CNP(=O)(OC[C@H]1O[C@@H](n2ccc(=O)[nH]c2=O)[C@@]2(CCO2)[C@@H]1O)Oc1ccc(Cl)cc1)OCc1ccccc1 (mixture of isomers) | > 98 µM | 0.32 µM | 
C[C@H](NP(=O)(OC[C@H]1O[C@@H](n2ccc(=O)[nH]c2=O)[C@@]2(CCO2)[C@@H]1O)Oc1ccc(Cl)cc1)C(=O)OCc1ccccc1 (mixture of isomers) | > 98 µM | 1.3 µM | 
C[C@H](NP(=O)(OC[C@H]1O[C@@H](n2ccc(=O)[nH]c2=O)[C@@]2(CCO2)[C@@H]1O)Oc1cccc2ccccc12)C(=O)OCc1ccccc1 (mixture of isomers) | > 98 µM | 2 µM | Drug metabolism (Hepatocyte [4]): 1713 ng/mL; AUC (Liver [5]): 9.142 µg·h/mL; Drug metabolism (Hepatocyte [6]): 293 ng/mL; Drug metabolism (Hepatocyte [7]): 107 ng/mL; Tmax (Liver [8]): 6 h; Cmax (Liver [9]): 754 ng/g; Drug metabolism (Hepatocyte [10]): 3373 ng/mL; AUClast (Liver [13]): 8.427 µg·h/mL
CC(C)CCOC(=O)[C@H](C)NP(=O)(OC[C@H]1O[C@@H](n2ccc(=O)[nH]c2=O)[C@@]2(CCO2)[C@@H]1O)Oc1ccccc1 (mixture of isomers) | > 98 µM | 3.5 µM | 
CC[C@H](NP(=O)(OC[C@H]1O[C@@H](n2ccc(=O)[nH]c2=O)[C@@]2(CCO2)[C@@H]1O)Oc1ccccc1)C(=O)OCc1ccccc1 (mixture of isomers) | > 98 µM | 5.7 µM | Drug metabolism (Hepatocyte [4]): 202 ng/mL; Drug metabolism (Hepatocyte [6]): 215 ng/mL; Drug metabolism (Hepatocyte [7]): 87 ng/mL; Tmax (Liver [8]): 6 h; Cmax (Liver [9]): 419 ng/g; Drug metabolism (Hepatocyte [10]): 1480 ng/mL; AUClast (Liver [13]): 1.108 µg·h/mL
C[C@H](NP(=O)(OC[C@H]1O[C@@H](n2ccc(=O)[nH]c2=O)[C@@]2(CCO2)[C@@H]1O)Oc1ccccc1)C(=O)OCc1ccccc1 (mixture of isomers) | > 98 µM | 5.7 µM | Drug metabolism (Hepatocyte [4]): 304 ng/mL; Drug metabolism (Hepatocyte [6]): 112 ng/mL; Drug metabolism (Hepatocyte [7]): 81 ng/mL; Tmax (Liver [8]): 2 h; Cmax (Liver [9]): 775 ng/g; Drug metabolism (Hepatocyte [10]): 2457 ng/mL; AUClast (Liver [13]): 3.263 µg·h/mL
Cc1ccc(C(C)C)c(OP(=O)(N[C@@H](C)C(=O)OCc2ccccc2)OC[C@H]2O[C@@H](n3ccc(=O)[nH]c3=O)[C@@]3(CCO3)[C@@H]2O)c1 (mixture of isomers) | 29.6 µM | 7.5 µM | 
CC(C)OC(=O)[C@H](C)NP(=O)(OC[C@H]1O[C@@H](n2ccc(=O)[nH]c2=O)[C@@]2(CCO2)[C@@H]1O)Oc1ccccc1 (mixture of isomers) | > 98 µM | 20.9 µM | 
COC(=O)C(C)(C)NP(=O)(OC[C@H]1O[C@@H](n2ccc(=O)[nH]c2=O)[C@@]2(CCO2)[C@@H]1O)Oc1ccccc1 (mixture of isomers) | > 98 µM | 37.9 µM | 
O=C(OCc1ccccc1)[C@@H](NP(=O)(OC[C@H]1O[C@@H](n2ccc(=O)[nH]c2=O)[C@@]2(CCO2)[C@@H]1O)Oc1ccccc1)c1ccccc1 (mixture of isomers) | > 92.8 µM | > 87.2 µM | 
CC[C@H](NP(=O)(OC[C@H]1O[C@@H](n2ccc(=O)[nH]c2=O)[C@@]2(CCO2)[C@@H]1O)Oc1ccccc1)C(=O)OC(C)C (mixture of isomers) | > 98 µM | > 96.4 µM | 
CC(C)OC(=O)[C@H](C)N[P@](=O)(OC[C@H]1O[C@@H](n2ccc(=O)[nH]c2=O)[C@](C)(F)[C@@H]1O)Oc1ccccc1 [SOFOSBUVIR] |  |  | EC90 (Hepatitis C virus [14]): 7.8 µM; Ratio (Hepatitis C virus [15]): 18.6
